Measurements from article PMC10150327 (NAR Cancer, 2023).

Key:
MRC5SV40 fibroblasts = assay: Neutral comet assay, HU-induced DSBs; assay type: cell-based, human; settings: HU 24 h, inhibitor 30 min before HU
MRC5 SV40 cells = assay: Native IdU assay, nascent ssDNA; assay type: cell-based, human; settings: 2 mM HU, short treatment
[1] = test system: association of RAD52 with parental ssDNA; assay: In situ proximity ligation assay; assay type: cell-based; settings: after HU treatment
How it was run: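 Parental DNA was labelled with 50 μM IdU for 20 h, then 2 h in fresh DMEM before treatment. Cells were Triton-permeabilised (0.5%, 10 min, 4°C), fixed in 3% formaldehyde/2% sucrose and blocked in 3% BSA. Probes: rabbit anti-RAD52 (1:150) plus mouse anti-IdU (1:10), then PLA probes, each 1 h at 37°C. Ligation and rolling-circle amplification used a TRITC oligo. Single-antibody controls were included; spots per cell given as mean ± SE.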

RAD52–ssDNA interaction = target: T1, RAD52–ssDNA interaction (Homo sapiens, UniProt P43351); settings: cited from earlier work
T1 sequence (P43351 1-418): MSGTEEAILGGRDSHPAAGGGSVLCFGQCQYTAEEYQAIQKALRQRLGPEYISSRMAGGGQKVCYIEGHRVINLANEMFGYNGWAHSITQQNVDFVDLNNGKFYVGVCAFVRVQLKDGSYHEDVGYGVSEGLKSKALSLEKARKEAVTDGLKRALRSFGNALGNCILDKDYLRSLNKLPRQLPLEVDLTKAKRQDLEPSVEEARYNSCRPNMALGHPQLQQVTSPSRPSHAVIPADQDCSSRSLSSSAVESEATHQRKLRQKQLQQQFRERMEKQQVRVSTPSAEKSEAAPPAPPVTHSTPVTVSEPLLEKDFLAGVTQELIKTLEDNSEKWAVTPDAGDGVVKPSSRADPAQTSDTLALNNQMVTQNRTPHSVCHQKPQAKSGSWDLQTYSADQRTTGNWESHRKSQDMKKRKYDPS

BRCA2-depleted cells = settings: cited from earlier work
RPA–ssDNA interaction = RPA–ssDNA interaction (Homo sapiens, UniProt P27694); settings: cited from earlier work
[2] = test system: complemented cell line (HA); settings: cited from earlier work
EUFA423F = settings: cited from earlier work
mass photometry = target: the molecule itself; assay: mass photometry

Sequence of RPA–ssDNA interaction (P27694 whole entry): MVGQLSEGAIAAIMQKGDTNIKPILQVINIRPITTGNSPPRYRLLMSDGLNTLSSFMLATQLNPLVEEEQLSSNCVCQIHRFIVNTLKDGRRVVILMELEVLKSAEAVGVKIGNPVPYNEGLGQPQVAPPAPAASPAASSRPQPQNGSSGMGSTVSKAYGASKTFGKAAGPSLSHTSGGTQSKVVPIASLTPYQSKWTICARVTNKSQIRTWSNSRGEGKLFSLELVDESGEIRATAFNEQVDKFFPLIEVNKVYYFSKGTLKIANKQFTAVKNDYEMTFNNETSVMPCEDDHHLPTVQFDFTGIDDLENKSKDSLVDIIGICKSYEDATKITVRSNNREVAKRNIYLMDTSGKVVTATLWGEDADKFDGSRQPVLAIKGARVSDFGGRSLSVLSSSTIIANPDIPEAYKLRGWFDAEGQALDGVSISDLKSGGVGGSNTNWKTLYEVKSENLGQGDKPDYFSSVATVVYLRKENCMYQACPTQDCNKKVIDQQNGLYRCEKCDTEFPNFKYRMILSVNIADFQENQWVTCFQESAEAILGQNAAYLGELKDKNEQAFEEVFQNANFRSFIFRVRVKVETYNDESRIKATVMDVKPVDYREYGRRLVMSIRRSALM
Sequence of RPA–ssDNA interaction (P15927 whole entry partner): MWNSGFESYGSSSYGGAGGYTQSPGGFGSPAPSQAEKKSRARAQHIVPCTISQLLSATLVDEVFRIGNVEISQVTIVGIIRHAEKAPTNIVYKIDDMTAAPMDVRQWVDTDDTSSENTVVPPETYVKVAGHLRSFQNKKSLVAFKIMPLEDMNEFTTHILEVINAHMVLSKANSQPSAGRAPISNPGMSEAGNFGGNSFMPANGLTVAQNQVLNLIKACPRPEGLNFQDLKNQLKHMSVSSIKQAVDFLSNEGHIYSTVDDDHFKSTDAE
Sequence of RPA–ssDNA interaction (P35244 whole entry partner): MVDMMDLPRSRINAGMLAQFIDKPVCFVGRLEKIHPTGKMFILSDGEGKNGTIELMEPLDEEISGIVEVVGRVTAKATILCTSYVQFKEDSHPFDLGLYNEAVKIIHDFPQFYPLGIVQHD

For `Oc1cc(O)c2c(c1)O[C@H](c1cc(O)c(O)c(O)c1)[C@H](O)C2` [EGC, epigallocatechin], the “DSBs formation (tail moment) in HU-treated cells” value (MRC5SV40 fibroblasts) was “significantly reduced”, the “Exposure of nascent ssDNA (native anti-IdU IF)” value (MRC5 SV40 cells) was “significantly increased the level of ssDNA” and the “Association of RAD52 with parental ssDNA (PLA spots per cell)” value [1] was “supressed”. The “Competition with ssDNA binding to RAD52” value (RAD52–ssDNA interaction) was “competed with ssDNA binding to RAD52”, the “Specificity for RAD52” value (RAD52–ssDNA interaction) was “highly specific to RAD52” and the “Toxicity to BRCA2-depleted cells” value (BRCA2-depleted cells) was “selectively toxic”.

In the case of `O=C(O[C@@H]1Cc2c(O)cc(O)cc2O[C@@H]1c1cc(O)c(O)c(O)c1)c1cc(O)c(O)c(O)c1` [EGCG, epigallocatechin gallate], the “Effect on ssDNA binding to RPA” value (RPA–ssDNA interaction) is listed as “also inhibited the RPA–ssDNA interaction”.

In the case of `CO[C@@]12[C@H](COC(N)=O)C3=C(C(=O)C(C)=C(N)C3=O)N1C[C@@H]1N[C@@H]12` [mitomycin C], the “Sensitivity of complemented cell line (HA)” value [2] is given as “resistant”.

In the case of `C[C@]1(c2nc3c(C(N)=O)cccc3[nH]2)CCCN1` [veliparib], the “Sensitivity of EUFA423F cells” value (EUFA423F) is listed as “sensitive” and the “Sensitivity of complemented cell line (HA)” value [2] is listed as “resistant”.

B1: 6xHis-tagged human RAD52 (wild type) (natural protein)
chain: MSGTEEAILGGRDSHPAAGGGSVLCFGQCQYTAEEYQAIQKALRQRLGPEYISSRMAGGGQKVCYIEGHRVINLANEMFGYNGWAHSITQQNVDFVDLNNGKFYVGVCAFVRVQLKDGSYHEDVGYGVSEGLKSKALSLEKARKEAVTDGLKRALRSFGNALGNCILDKDYLRSLNKLPRQLPLEVDLTKAKRQDLEPSVEEARYNSCRPNMALGHPQLQQVTSPSRPSHAVIPADQDCSSRSLSSSAVESEATHQRKLRQKQLQQQFRERMEKQQVRVSTPSAEKSEAAPPAPPVTHSTPVTVSEPLLEKDFLAGVTQELIKTLEDNSEKWAVTPDAGDGVVKPSSRADPAQTSDTLALNNQMVTQNRTPHSVCHQKPQAKSGSWDLQTYSADQRTTGNWESHRKSQDMKKRKYDPS
In the case of B1, the “stoichiometry N” value (mass photometry) is reported as 10.
